High-throughput results as filed in PubChem.
GSTO1 counter: counter-screen for RBBP9 inhibitors: inhibitors of human GSTO1; recombinant GSTO1, activity-based probe fluorescence polarization; 1.1% of 300,000 active; P78417; inhibition, % at 5.96 µM;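 active means inhibition above the campaign mean inhibition plus 3 SD, cut at about 35% in these data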
CTSL1 counter: counter-screen for PFM18AAP inhibitors: inhibitors of F. hepatica cathepsin L1; 0.49% of 300,000 active; inhibition, % at 5.96 µM; AID 1906; recombinant F. hepatica cathepsin L1, Z-Leu-Arg-MCA fluorescence;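 active means inhibition above the mean of all tested compounds plus 3 SD, set per screening campaign, cut at about 17% in these data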
PAD4 FP inh: blocks human protein arginine deiminase 4. Q9UM07. recombinant PAD4, RCA probe fluorescence polarization. inhibition, % at 6.36 µM. 0.41% of 330,000 active. AID 485272;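 active means percent inhibition above a cutoff equal to the mean of all tested compounds plus 3 SD, cut at about 15% in these data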
Target sequence (Q9UM07 whole entry, looked up): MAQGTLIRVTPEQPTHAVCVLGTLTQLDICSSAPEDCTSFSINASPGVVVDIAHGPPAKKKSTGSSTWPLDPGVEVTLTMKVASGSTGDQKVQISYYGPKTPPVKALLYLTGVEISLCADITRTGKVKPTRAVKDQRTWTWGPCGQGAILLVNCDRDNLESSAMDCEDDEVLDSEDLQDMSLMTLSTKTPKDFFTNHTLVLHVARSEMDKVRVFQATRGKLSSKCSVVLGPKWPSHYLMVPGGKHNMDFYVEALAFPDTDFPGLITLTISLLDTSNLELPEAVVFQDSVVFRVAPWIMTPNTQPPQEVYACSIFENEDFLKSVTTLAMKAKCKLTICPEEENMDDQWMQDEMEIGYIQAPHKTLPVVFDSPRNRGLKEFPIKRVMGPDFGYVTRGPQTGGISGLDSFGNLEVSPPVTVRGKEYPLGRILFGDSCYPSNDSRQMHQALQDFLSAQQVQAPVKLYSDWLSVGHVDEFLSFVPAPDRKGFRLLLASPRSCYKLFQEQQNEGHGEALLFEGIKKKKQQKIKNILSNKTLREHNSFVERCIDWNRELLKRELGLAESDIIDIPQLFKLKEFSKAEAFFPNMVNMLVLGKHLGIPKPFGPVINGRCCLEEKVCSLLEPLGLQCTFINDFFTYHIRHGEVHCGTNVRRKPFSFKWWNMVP
TDP2 absorb: TDP2 (human) inhibition, absorbance primary screen. O95551. recombinant TDP2, T5PNP hydrolysis, p-nitrophenol absorbance 415 nm. inhibition, % at 12.8 µM. 0.34% of 370,000 active. AID 720702;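 active means inhibition above the mean of all tested compounds plus 3 SD, set per campaign, cut at about 25% in these data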
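test system = human TDP2 enzyme | input = TDP2 enzyme at 120 nM final | medium = 50 mM Tris-HCl pH 7.5 with Mg2+, KCl, DTT, BSA | also added = T5PNP substrate, 5 mM | times = 2 h at 37 °C | technique = epi absorbance | benchmarks = high control without enzyme, low control DMSO plus TDP2 | replication = each compound tested once, singlicate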
TDP2 inh conf: human TDP2 inhibition, confirmation | shares compounds with TDP2 absorb | AID 743263 | recombinant human TDP2, absorbance read-out | 22% of 1,100 active | inhibition, % at 12.8 µM; in the data active means inhibition above about 25%
Of the large screens only hits and unclear results are named; the others gave an inactive call (follow-up assays come after a bar, where shown). Hits are enriched below; roughly 1.4% of the tested compounds scored in any of these assays.

CC(CCc1ccccc1)NC(=O)CNC(=O)N1CC(=O)Nc2ccccc21 (stereo unspecified)	TDP2 absorb 25 | TDP2 inh conf inactive
CCOc1ccc(N2C(=O)c3cccnc3C2=O)cc1	none
Cc1cc(C)c(NC(=O)CSc2nnc(CN3CCOCC3)n2C)c(C)c1	TDP2 absorb 26 | TDP2 inh conf inactive
CCN(CC)S(=O)(=O)c1cccc(C(=O)OCC(=O)Nc2ccccc2OC(F)F)c1	TDP2 absorb 64 | TDP2 inh conf inactive
Cc1ccc(NCN2C(=O)C3C4C=CC(C4)C3C2=O)cc1 (stereo unspecified)	none
COC(=O)CCC(=O)OC1(C)C(=O)C=C2C=C(C3CC3)N(C(CO)CO)C=C2C1=O (stereo unspecified)	TDP2 absorb 30 | TDP2 inh conf inactive
CCCN(Cc1cc2ccccc2[nH]c1=O)C(=O)c1cccc([N+](=O)[O-])c1	none
CC(=O)Nc1ccc(/C=C2\CCc3ccccc3C2=O)cc1	TDP2 absorb 26 | TDP2 inh conf inactive
Oc1c(C=NCc2ccccc2)sc2ccccc12	none
CCN(CC)c1ccc(C=Nn2c(-c3ccc(F)cc3)n[nH]c2=S)c(O)c1	none (no result: GSTO1 counter, CTSL1 counter, PAD4 FP inh)
O=C(NCC(c1ccco1)N1CCOCC1)c1c(F)cccc1F (stereo unspecified)	TDP2 absorb 25 | TDP2 inh conf inactive
O=S(=O)(CC1NCCc2ccccc21)NCc1ccccc1 (stereo unspecified)	none (no result: GSTO1 counter, CTSL1 counter, PAD4 FP inh)
Cc1cccc(C(=O)N[C@@H]2CC[C@@]34CCCN3C(=O)CCC[C@H]4[C@H]2C)c1	none (no result: GSTO1 counter, CTSL1 counter, PAD4 FP inh)
COC(=O)c1ccc(-c2ccco2)n1Cc1ccccc1Cl	none
COc1ccc(C(=O)N(C)Cc2ccc(C)o2)cc1OC1CCN(C(C)C)CC1	none
CCOc1ccc(CN2CCC(C(=O)N3CCN(c4ccccc4F)CC3)CC2)cc1OC	TDP2 absorb 34 | TDP2 inh conf inactive
O=C(O)CN1C(=O)/C(=C/c2ccc(SCc3ccccc3)o2)SC1=S	TDP2 absorb 26 (no result: GSTO1 counter, CTSL1 counter, PAD4 FP inh) | TDP2 inh conf inactive
Cc1ccc(-n2nc3c(=O)n(CCCC(=O)NCc4ccc(C)o4)nc(C)c3c2C)cc1	TDP2 absorb 25 | TDP2 inh conf inactive
O=C1c2nccnc2C(=O)N1c1ccc(C(F)(F)F)cc1	TDP2 absorb 28 | TDP2 inh conf inactive
C[C@@H]1C(=O)N2N=Cc3ccccc3[C@H]2N2N=Cc3ccccc3[C@@H]12	none (no result: GSTO1 counter, CTSL1 counter, PAD4 FP inh)
COc1cc(/C=N/NC(=O)c2cccnc2)ccc1OCC(=O)N1CCOCC1	none
CCC(C)N1CC(C(=O)NC2CCCCC2)CC1=O (stereo unspecified)	TDP2 absorb 25 | TDP2 inh conf inactive
COc1ccc(-c2ccc(C(c3c(C)[nH][nH]c3=O)c3c(C)[nH][nH]c3=O)o2)c([N+](=O)[O-])c1	TDP2 absorb 67 (no result: GSTO1 counter, CTSL1 counter, PAD4 FP inh) | TDP2 inh conf inactive
O=C(COC(=O)CCc1nc2ccccc2c(=O)[nH]1)Nc1c(Cl)cccc1C(F)(F)F	TDP2 absorb 57 | TDP2 inh conf inactive
CCCC1CC(C)(/C(C)=N\NC(N)=S)OC1=O (stereo unspecified)	none
NC(=O)C1CCN(C2=C(NS(=O)(=O)c3ccccc3)C(=O)c3ccccc3C2=O)CC1	none
Cc1ccc(N(CC(=O)NC2CCCCC2)S(=O)(=O)c2c(C)noc2C)cc1	TDP2 absorb 29 | TDP2 inh conf inactive
CC(C)(C)c1ccc(-c2nnc(SCC(=O)Nc3ccc(Oc4ccccc4)cc3)n2Cc2ccco2)cc1	none (no result: GSTO1 counter, CTSL1 counter, PAD4 FP inh)
c1ccc(N2CCN(Cc3ccnc4ccccc34)CC2)cc1	none
CCc1ccc(CC(=S)N2CCOCC2)cc1	none
CC(=O)Nc1ccc(C2=NN(C)C(=NCc3ccccc3)SC2)cc1	TDP2 absorb 29 | TDP2 inh conf inactive
CC(C(=O)NCC1CCCCC1)N1CCc2ccccc2C1 (stereo unspecified)	none
CCc1ccccc1NC(=O)N1CCCC(CCC(=O)N(C)CCc2ccccn2)C1 (stereo unspecified)	none
COc1ccc(S[C@]2(C(=O)N3CCN(c4ncccn4)CC3)CC(=O)N[C@@H]2c2ccc(OC)cc2)cc1	none (no result: GSTO1 counter, CTSL1 counter, PAD4 FP inh)
CC(C)CNC(=O)OCc1cn(Cc2ccccc2Cl)nn1	none (no result: GSTO1 counter, CTSL1 counter, PAD4 FP inh)
